Measured values published in ChEMBL document CHEMBL1141592, “Synthesis and anti-inflammatory activities of mono-carbonyl analogues of curcumin” (2008).
Activity calls are given as the source filed them. The rule behind the calls is not given here.

How the values were obtained:
[1] = system: J774.A1; experiment: Antiinflammatory activity in mouse J774A.1 cells assessed as inhibition of lipopolysaccharide-induced TNFalpha production pretreated for 2 hrs at 10 uM before LPS challenge; format: functional
Procedure, shortened: (§1)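 J774A.1 macrophages pretreated 2 h with test agent at 10 μM or vehicle, then stimulated with LPS 0.5 μg/ml for 24 h. Media collected and centrifuged (14,000 rpm, 5 min); TNF-α and IL-6 quantified by mouse ELISA kits. Total protein of viable cell pellets measured by Bio-Rad protein assay. Results expressed as percent of LPS control.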

[2] = system: J774.A1; experiment: Antiinflammatory activity in mouse J774A.1 cells assessed as inhibition of lipopolysaccharide-induced IL6 production pretreated for 2 hrs at 10 uM before LPS challenge; format: functional, cell-based; procedure, shortened: as §1

Structure (SMILES)	Activity [1]	Activity [2]
O=C1/C(=C/c2cccs2)CC/C1=C\c1cccs1	Active	–
COc1cc(/C=C/C(=O)CC(=O)/C=C/c2ccc(O)c(OC)c2)ccc1O	Active	–
CN(C)c1ccc(/C=C2\CC/C(=C\c3ccc(N(C)C)cc3)C2=O)cc1	Active	Active
COc1cc(/C=C2\CCC/C(=C\c3ccc(OC4CCCCO4)c(OC)c3)C2=O)ccc1OC1CCCCO1 (stereo not drawn)	Active	–
O=C(/C=C/c1ccc(OC2CCCCO2)cc1)/C=C/c1ccc(OC2CCCCO2)cc1 (stereo not drawn)	Active	–
COc1cc(/C=C2\CC/C(=C\c3ccc(OC4CCCCO4)c(OC)c3)C2=O)ccc1OC1CCCCO1 (stereo not drawn)	Active	–
CN(C)c1ccc(/C=C/C(=O)/C=C/c2ccc(N(C)C)cc2)cc1	Active	Active
CN(C)CCCOc1ccc(/C=C2\CC/C(=C\c3ccc(OCCCN(C)C)cc3)C2=O)cc1	Active	Active
COc1cc(/C=C/C(=O)/C=C/c2ccc(O)c(OC)c2)ccc1O	Active	Active
CN(C)c1ccc(/C=C2\CCC/C(=C\c3ccc(N(C)C)cc3)C2=O)cc1	Active	Active
COc1cc(/C=C2\CC/C(=C\c3ccc(O)c(OC)c3)C2=O)ccc1O	Active	Active
C=CCOc1ccc(/C=C2\CCC/C(=C\c3ccc(OCC=C)cc3)C2=O)cc1	Active	–
COc1cc(/C=C2\CCC/C(=C\c3ccc(O)c(OC)c3)C2=O)ccc1O	Active	Active
O=C1/C(=C/c2ccc(Br)o2)CCC/C1=C\c1ccc(Br)o1	Active	–
C=CCOc1ccc(/C=C/C(=O)/C=C/c2ccc(OCC=C)cc2)cc1	Active	–
Cc1ccc(/C=C2\CC/C(=C\c3ccc(C)s3)C2=O)s1	Active	–
